Source: ChEMBL document CHEMBL1914319 (Bioorg Med Chem, 2011)

Legend:
BGC-823 = test: Antiproliferative activity against human BGC823 cells after 48 hrs by MTT assay; format: functional, cell-based; settings: BGC-823, 48 h
Summary of the method: (§1)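 1×10^4 cells/well seeded and held 24 h at 37 °C, 5% CO2. Viability read after 48 h by MTT (4 h, 37 °C), DMSO solubilization, A570. Three independent experiments, mean ± SD.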

HeLa = test: Antiproliferative activity against human HeLa cells after 48 hrs by MTT assay; format: functional, cell-based; summary of the method: as §1
[1] = target: Telomerase reverse transcriptase (Homo sapiens, UniProt O14746); test: Inhibition of telomerase in human SW1116 cells after 24 hrs by TRAP-PCR-ELISA assay; format: cell-based, SW 1116
Chain of Telomerase reverse transcriptase (O14746 whole entry): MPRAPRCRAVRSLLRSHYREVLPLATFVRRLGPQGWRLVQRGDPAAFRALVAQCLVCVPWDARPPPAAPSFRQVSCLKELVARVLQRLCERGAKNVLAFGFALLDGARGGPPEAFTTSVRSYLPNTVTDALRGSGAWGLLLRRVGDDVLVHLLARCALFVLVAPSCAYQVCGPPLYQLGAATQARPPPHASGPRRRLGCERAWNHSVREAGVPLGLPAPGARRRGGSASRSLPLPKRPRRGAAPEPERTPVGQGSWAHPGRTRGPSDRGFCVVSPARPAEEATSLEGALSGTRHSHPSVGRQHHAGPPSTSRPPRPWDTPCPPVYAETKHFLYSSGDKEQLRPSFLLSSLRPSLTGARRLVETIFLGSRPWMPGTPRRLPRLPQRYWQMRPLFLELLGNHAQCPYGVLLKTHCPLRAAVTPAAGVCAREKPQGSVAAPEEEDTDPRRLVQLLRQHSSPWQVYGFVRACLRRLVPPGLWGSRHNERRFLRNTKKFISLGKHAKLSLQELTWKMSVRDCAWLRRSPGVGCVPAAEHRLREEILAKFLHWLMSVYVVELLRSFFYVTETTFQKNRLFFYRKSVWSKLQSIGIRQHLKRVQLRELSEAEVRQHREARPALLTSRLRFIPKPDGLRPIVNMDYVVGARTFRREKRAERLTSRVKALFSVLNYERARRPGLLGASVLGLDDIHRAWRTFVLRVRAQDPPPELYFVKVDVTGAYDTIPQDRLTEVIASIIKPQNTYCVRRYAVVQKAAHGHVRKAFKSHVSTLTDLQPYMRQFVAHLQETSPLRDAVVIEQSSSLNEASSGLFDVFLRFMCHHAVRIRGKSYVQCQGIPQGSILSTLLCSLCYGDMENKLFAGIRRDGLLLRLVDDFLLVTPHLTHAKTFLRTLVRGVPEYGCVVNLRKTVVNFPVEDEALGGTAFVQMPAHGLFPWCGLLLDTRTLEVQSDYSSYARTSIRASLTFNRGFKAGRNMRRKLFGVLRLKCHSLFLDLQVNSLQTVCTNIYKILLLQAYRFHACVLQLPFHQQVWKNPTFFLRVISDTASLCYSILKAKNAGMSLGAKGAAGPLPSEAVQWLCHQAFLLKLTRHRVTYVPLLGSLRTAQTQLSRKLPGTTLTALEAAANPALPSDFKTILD
Summary of the method: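 Cells kept in DMEM with 10% FBS, streptomycin and penicillin at 37 °C, 5% CO2. Lysed in RIPA on ice for 30 min, supernatant cleared at 12,000g. Extract used in a TRAP kit, 35 PCR cycles, ELISA read at 490 nm. Mean ± SD.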

HepG2 = test: Antiproliferative activity against human HepG2 cells after 48 hrs by MTT assay; format: functional, cell-based; settings: HepG2, 48 h; summary of the method: as §1
[2] = Antiproliferative activity against human SW1116 cells after 48 hrs by MTT assay; format: functional, cell-based; settings: SW 1116, 48 h; summary of the method: as §1

Row | SMILES | IC50 (BGC-823) [µM] | IC50 (HeLa) [µM] | IC50 [1] [µM] | IC50 (HepG2) [µM] | IC50 [2] [µM]
1 | Cc1cccc(CSc2nnc(-c3ccc4c(c3)OCCO4)o2)c1 | 31.2 | 32.8 | 3.26 | 33.4 | 27.2
2 | O=c1[nH]cc(F)c(=O)[nH]1 [FLUOROURACIL] | 100 | 110 |  |  | 95.2
3 | O=[N+]([O-])c1ccc(CSc2nnc(-c3ccc4c(c3)OCCO4)o2)cc1 | 23 | 27.5 | 2.71 | 35.4 | 14.6
4 | Brc1ccccc1CSc1nnc(-c2ccc3c(c2)OCCO3)o1 | 21.2 | 22.4 | 2.02 | 19.9 | 14.1
5 | Fc1ccc(CSc2nnc(-c3ccc4c(c3)OCCO4)o2)c(F)c1 | 30.3 | 41.7 | 2.44 | 38.7 | 29.6
6 | Cc1ccc(CSc2nnc(-c3ccc4c(c3)OCCO4)o2)cc1 | 31.6 | 45.4 | 5.04 | 41.9 | 32.5
7 | Cc1ccccc1CSc1nnc(-c2ccc3c(c2)OCCO3)o1 | 22.6 | 19 | 1.27 | 22 | 23.9
8 | O=[N+]([O-])c1cccc(CSc2nnc(-c3ccc4c(c3)OCCO4)o2)c1 | 23.7 | 35.6 | 4.65 | 38.3 | 30.1
9 | Clc1ccccc1CSc1nnc(-c2ccc3c(c2)OCCO3)o1 | 22.5 | 36.8 | 5.89 | 22.6 | 29.5
10 | Clc1ccc(CSc2nnc(-c3ccc4c(c3)OCCO4)o2)cc1 | 22.6 | 28.5 | 2.91 | 28.8 | 28.4
11 | Ic1ccccc1CSc1nnc(-c2ccc3c(c2)OCCO3)o1 | 18.9 | 20 | 1.83 | 7.21 | 12.2
12 | Fc1ccccc1CSc1nnc(-c2ccc3c(c2)OCCO3)o1 | 28.9 | 41.6 | 2.93 | 24 | 21.9
13 | Brc1ccc(CSc2nnc(-c3ccc4c(c3)OCCO4)o2)cc1 | 22.2 | 23.6 | 1.66 | 8.54 | 24.5
14 | Ic1ccc(CSc2nnc(-c3ccc4c(c3)OCCO4)o2)cc1 | 22.7 | 31.1 | 3.66 | 31.2 | 29.2
15 | Fc1cccc(F)c1CSc1nnc(-c2ccc3c(c2)OCCO3)o1 | 36.1 | 43.2 | 15.8 | 41.6 | 36.3
16 | Fc1ccc(CSc2nnc(-c3ccc4c(c3)OCCO4)o2)cc1 | 28.7 | 41.2 | 3.67 | 38 | 21.6
17 | Clc1cccc(CSc2nnc(-c3ccc4c(c3)OCCO4)o2)c1 | 26.9 | 31.8 | 2.34 | 33.4 | 25.2
18 | c1ccc(CSc2nnc(-c3ccc4c(c3)OCCO4)o2)cc1 | 33.6 | 40.3 | 8.21 | 32.1 | 31.5
19 | Brc1cccc(CSc2nnc(-c3ccc4c(c3)OCCO4)o2)c1 | 20.6 | 25.9 | 2.45 | 24.9 | 20.1
20 | O=[N+]([O-])c1ccccc1CSc1nnc(-c2ccc3c(c2)OCCO3)o1 | 23.3 | 32.7 | 12.1 | 38.1 | 20.8
